Source: ChEMBL document CHEMBL1255454, “Systematic approach to optimizing specifically targeted antimicrobial peptides against Streptococcus mutans” (2010)
≈ marks a conversion by molar mass, not a printed value. Calls of active or inactive are those of the source. The rule behind the calls is not given here. Square brackets hold non-standard residues; d marks the D form. Peptide text beside a SMILES is read from it. Aoc = NCCCCCCCC(=O)O

Assays:
[1] = system: Pseudomonas aeruginosa; experiment: Antimicrobial activity against Pseudomonas aeruginosa PAK after 16 to 20 hrs by broth microdilution assay; assay type: functional
How it was run: (§1)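 Broth microdilution. Twofold peptide dilutions were made in 50% BHI–50% sterile water for oral streptococci and in 1× Mueller-Hinton broth for the other bacteria. First round 500 to 0.97 µg/ml; a second round of 64 to 0.5 µg/ml was run in some cases, reporting its mode. Inoculum ~1 × 10^5 CFU/ml, 37°C for 16–20 h. Read A600; MIC taken as complete inhibition or ≥90% turbidity reduction versus peptide-free control.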

[2] = system: Escherichia coli; experiment: Antimicrobial activity against Escherichia coli W3110 after 16 to 20 hrs by broth microdilution assay; assay type: functional; how it was run: as §1
[3] = system: Streptococcus sanguinis; experiment: Antimicrobial activity against Streptococcus sanguinis NY101 after 16 to 20 hrs by broth microdilution assay; assay type: functional; how it was run: as §1
[4] = system: Streptococcus sobrinus; experiment: Antimicrobial activity against Streptococcus sobrinus ATCC 33478 after 16 to 20 hrs by broth microdilution assay; assay type: functional; how it was run: as §1
[5] = system: Enterococcus faecalis; experiment: Antimicrobial activity against Enterococcus faecalis after 16 to 20 hrs by broth microdilution assay; assay type: functional; how it was run: as §1
[6] = system: Streptococcus mutans; experiment: Antimicrobial activity against Streptococcus mutans UA159 after 16 to 20 hrs by broth microdilution assay; assay type: functional; how it was run: as §1
[7] = system: Staphylococcus aureus; experiment: Antimicrobial activity against methicillin-resistant Staphylococcus aureus after 16 to 20 hrs by broth microdilution assay; assay type: functional
How it was run: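 MRSA grown aerobically in BHI at 37°C. Broth microdilution: 2-fold peptide dilutions in 1× Mueller-Hinton broth, first round 500 to 0.97 µg/ml; if activity below 62.5 µg/ml, sometimes a second round at 64 to 0.5 µg/ml, reporting the mode. Inoculum ~1 × 10^5 CFU/ml, 37°C for 16-20 h. A600 read. MIC = lowest concentration giving complete inhibition or ≥90% turbidity reduction versus peptide-free control.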

[8] = system: Streptococcus gordonii str. Challis; experiment: Antimicrobial activity against Streptococcus gordonii Challis DL1 at 25 ug/ml after 30 mins by time-kill assay; assay type: functional
How it was run: (§2)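 Time-kill. Overnight cultures were diluted in BHI to A600 0.08 and treated with peptide at 25 µg/ml for 30 s to 2 h. Aliquots were diluted 1:50 in BHI, held on ice, plated and counted after 24 h as surviving CFU/ml. Three independent experiments, mean with SD; unpaired Student t test.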

[9] = system: Streptococcus sanguinis; experiment: Antimicrobial activity against Streptococcus sanguinis assessed as inhibition of bacterial biofilm formation at 50 uM after 10 mins; assay type: functional
How it was run: (§3)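 Mixed-species biofilms were grown 24 h at 37°C anaerobically in TH with 50% filter-sterilized pooled human saliva and 1% sucrose. Inoculum: S. mutans JM11 at 1 × 10^6 CFU/well plus S. oralis, S. gordonii, S. sanguinis, S. mitis and S. salivarius at 2 × 10^5 CFU/well each. Survivors were plated on TH agar for total streptococci and on TH agar with 800 µg/ml spectinomycin for JM11. Detection limit 100 CFU/ml.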

[10] = system: Streptococcus salivarius; experiment: Antimicrobial activity against Streptococcus salivarius assessed as inhibition of bacterial biofilm formation at 50 uM after 10 mins; assay type: functional; how it was run: as §3
[11] = system: Streptococcus mitis; experiment: Antimicrobial activity against Streptococcus mitis assessed as inhibition of bacterial biofilm formation at 50 uM after 10 mins; assay type: functional; how it was run: as §3
[12] = Antimicrobial activity against Streptococcus gordonii Challis DL1 after 16 to 20 hrs by broth microdilution assay; assay type: functional, Streptococcus gordonii str. Challis; how it was run: as §1
[13] = system: Streptococcus mitis; experiment: Antimicrobial activity against Streptococcus mitis ATCC 903 at 25 ug/ml after 30 mins by time-kill assay; assay type: functional, organism-based; how it was run: as §2
[14] = system: Streptococcus sanguinis; experiment: Antimicrobial activity against Streptococcus sanguinis NY101 at 25 ug/ml after 30 mins by time-kill assay; assay type: functional, organism-based; how it was run: as §2
[15] = system: Streptococcus mutans; experiment: Antimicrobial activity against Streptococcus mutans UA159 assessed as inhibition of viability of bacterial biofilm at 25 ug/ml treated for 1 min measured after 4 hrs; assay type: functional
How it was run: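 S. mutans biofilms were seeded from overnight culture diluted 1:50 in TH broth with 0.5% sucrose, centrifuged, and grown 4 h anaerobically at 37°C. They were exposed to peptide in 1× PBS for about 1 min, washed, and given fresh TH broth without sucrose. Recovery was read as A600 after 4 h anaerobic incubation at 37°C. Three experiments; unpaired t test.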

[16] = system: Streptococcus mitis; experiment: Antimicrobial activity against Streptococcus mitis ATCC 903 after 16 to 20 hrs by broth microdilution assay; assay type: functional; how it was run: as §1
[17] = system: Streptococcus oralis; experiment: Antimicrobial activity against Streptococcus oralis assessed as inhibition of bacterial biofilm formation at 50 uM after 10 mins; assay type: functional; how it was run: as §3
[18] = system: Streptococcus mutans; experiment: Antimicrobial activity against Streptococcus mutans JM11 assessed as inhibition of bacterial biofilm formation at 50 uM after 10 mins; assay type: functional; how it was run: as §3
[19] = system: Streptococcus mutans; experiment: Antimicrobial activity against Streptococcus mutans UA159 at 25 ug/ml after 30 mins by time-kill assay; assay type: functional; how it was run: as §2
[20] = system: Streptococcus gordonii; experiment: Antimicrobial activity against Streptococcus gordonii assessed as inhibition of bacterial biofilm formation at 50 uM after 10 mins; assay type: functional; how it was run: as §3
[21] = system: Streptococcus mutans; experiment: Antimicrobial activity against Streptococcus mutans UA159 assessed as inhibition of bacterial biofilm formation at 25 uM after 3 mins by fluorescence assay; assay type: functional
How it was run: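 S. mutans UA159 overnight culture was diluted 1:5,000 in TH with 1% sucrose and grown as biofilm for 24 h. Biofilms were exposed 3 min at room temperature to 25 µM fluorescein-labelled peptide in HEPES/NaHCO3/NaCl/MgCl2 buffer with 0.1% CTAB, pH 7.4, then washed twice. Green fluorescence images were taken and biofilm-associated green pixels quantified as binding intensity units.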

Compound | MIC [1] [µg/mL] | MIC [2] [µg/mL] | MIC [3] [µg/mL] | MIC [4] [µg/mL] | MIC [5] [µg/mL] | MIC [6] [µg/mL] | MIC [7] [µg/mL] | MIC [12] [µg/mL] | MIC [16] [µg/mL] | inhibition [21] | other results
CC[C@H](C)[C@H](NC(=O)[C@H](Cc1ccccc1)NC(=O)[C@H](Cc1cnc[nH]1)NC(=O)[C@H](CCCCN)NC(=O)[C@@H](NC(=O)[C@H](Cc1ccccc1)NC(=O)[C@@H]1CCCN1C(=O)[C@H](Cc1ccc(O)cc1)NC(=O)[C@@H]1CCCN1C(=O)[C@H](Cc1ccccc1)NC(=O)[C@@H](Cc1cnc[nH]1)NC(=O)[C@@H](CC(C)C)NC(=O)[C@@H](Cc1cnc[nH]1)NC(=O)[C@@H](Cc1ccccc1)NC(=O)[C@@H](Cc1cnc[nH]1)NC(=O)[C@H](N)Cc1ccccc1)[C@@H](C)CC)C(=O)N[C@@H](Cc1cnc[nH]1)C(=O)N[C@@H](CCCNC(=N)N)C(=O)N[C@@H](Cc1ccccc1)C(N)=O | 125 (≈ 48.7 µM) | 125 (≈ 48.7 µM) | 62.5 (≈ 24.3 µM) | 62.5 (≈ 24.3 µM) | 250 (≈ 97.4 µM) | 32 (≈ 12.5 µM) | > 500 | – | – | – | –
H-FHFHLHFGGGFIKHFIHRF-NH2 | 62.5 | 62.5 | 62.5 | 62.5 | 62.5 | 32 | 125 | – | – | – | –
H-FKKFWKWFRRF-NH2 | 32 | – | 32 | – | – | 8 | 16 | 16 | 16 | Active | Activity [8]: Active; inhibition [9]: inactive; inhibition [10]: inactive; inhibition [11]: inactive; Activity [13]: Active; Activity [14]: Active; inhibition [15]: Active; inhibition [17]: inactive; inhibition [18]: Active; Activity [19]: Active; inhibition [20]: inactive
H-WWHSWWSTW-NH2 | > 125 | 125 | 125 | 125 | > 125 | 125 | > 125 | 125 | 125 | Active | –
H-WWYNWWQDW-NH2 | > 500 | > 500 | > 500 | > 500 | > 500 | > 500 | > 500 | > 500 | > 500 | – | –
H-WWKDWWERW-NH2 | > 500 | > 500 | > 500 | > 500 | > 500 | > 500 | > 500 | > 500 | > 500 | Active | –
CC[C@H](C)[C@H](NC(=O)[C@H](Cc1ccccc1)NC(=O)[C@H](Cc1cnc[nH]1)NC(=O)[C@H](CCCCN)NC(=O)[C@@H](NC(=O)[C@@H](N)Cc1ccccc1)[C@@H](C)CC)C(=O)N[C@@H](Cc1cnc[nH]1)C(=O)N[C@@H](CCCNC(=N)N)C(=O)N[C@@H](Cc1ccccc1)C(=O)NCCCCCCCC(=O)N[C@@H](CCCNC(=N)N)C(=O)N[C@@H](Cc1c[nH]c2ccccc12)C(=O)N[C@@H](CCCNC(=N)N)C(=O)N[C@@H](Cc1c[nH]c2ccccc12)C(=O)N[C@@H](CCCNC(=N)N)C(=O)N[C@@H](Cc1c[nH]c2ccccc12)C(=O)N[C@@H](Cc1ccccc1)C(N)=O (H-FIKHFIHRF[Aoc]RWRWRWF-NH2) | 62.5 (≈ 24.4 µM) | – | 32 (≈ 12.5 µM) | – | – | 8 (≈ 3.13 µM) | 32 (≈ 12.5 µM) | 32 (≈ 12.5 µM) | 16 (≈ 6.25 µM) | – | Activity [8]: Active; Activity [13]: Active; Activity [14]: Active; Activity [19]: Active
H-AAKHAAHRA-NH2 | > 500 | > 500 | > 500 | > 500 | > 500 | > 500 | > 500 | > 500 | > 500 | inactive | –
H-FHFHLHFPSGSPFIKHFIHRF-NH2 | > 500 | 125 | 62.5 | 62.5 | 250 | 62.5 | > 500 | – | – | Active | –
H-LIKHILHRLGGGFHFHLHF-NH2 | 250 | 250 | 62.5 | 32 | 32 | 16 | 62.5 | – | – | – | –
